{
  "source": "paper PMC4826778",
  "about": "(Bioconjugate chemistry, 2015)",
  "key": {"[1]": {"test": "Photophysical characterization", "type": "physicochemical", "conditions": "for ΦF: reference quinine sulfate"}, "[2]": {"test": "Frequency-domain fluorescence lifetime measurements in solution", "type": "physicochemical", "summary_of_the_method": "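Frequency-domain lifetimes were measured in solution (MeOH) in a 2 × 10 mm quartz cuvette at 18 °C. Excitation was a frequency-modulated 280 nm LED, with emission collected through a 305 nm long-pass filter. PPO in ethanol (τ = 1.4 ns) served as lifetime reference. Modulation-phase data were fitted to a multi-exponential decay model, judged by residuals and χ².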"}, "[3]": {"test": "Kinetic analysis of SPAAC reaction by 1H NMR", "conditions": "reaction with cyclooctyne 5 in ACN-d6/D2O (3:1, v/v)"}, "[4]": {"test": "Water solubility of azido nucleosides", "type": "physicochemical"}, "[5]": {"test": "Parallel artificial membrane permeability assay", "type": "in vitro ADME", "conditions": "for % Fraction Absorbed / Log Pe: 75 μM; for % Fraction Absorbed: 16 h, ambient temperature; for Log Pe: log of the effective permeability coefficient", "summary_of_the_method": "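PAMPA used a polycarbonate filter (0.45 μm pore) coated for 5 min with lecithin (1% or 4% in dodecane). Donor wells held test compound at 75 μM in 5% DMSO/PBS; acceptor wells held PBS. Plates were incubated 16 h at ambient temperature with gentle shaking. Acceptor concentration was measured by UV-Vis against a theoretical-equilibrium solution. Log Pe was calculated by the Wohnsland–Faller equation; at least triplicate.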"}, "MCF-7 cells [6]": {"system": "MCF-7 cells", "test": "MTT cell toxicity assay", "type": "cell-based", "conditions": "24 h exposure, click reaction of cyclooctyne 5 with azide 2 or 21", "summary_of_the_method": "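MCF-7 cells were seeded at 1 × 10⁴ cells/mL and exposed to a range of concentrations of azide and cyclooctyne for 24 h at 37 °C in 5% CO₂. MTT (5 mg/mL solution) was added for 4 h. Medium was removed, DMSO added, and OD read at 595 nm. Viability was calculated as OD sample / OD untreated control × 100%.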"}, "MCF-7 cells [7]": {"system": "MCF-7 cells", "test": "Fluorescence microscopy of in-cell click reaction", "type": "cell-based", "conditions": "1 μM azide and 1 μM cyclooctyne 5", "summary_of_the_method": "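MCF-7 cells were seeded at 5 × 10⁵ cells/mL on chambered coverglass and grown overnight at 37 °C in DMEM/F12 with 5% FBS. Azide (1 μM in reduced-serum medium) was added for 4 h, followed by three PBS (pH 7.5) washes. Cyclooctyne (1 μM) was then added for 16 h at 37 °C, followed by three more washes. Imaging used 360/40 excitation and 470/40 emission filters. Controls were azide only, cyclooctyne only, and preformed adduct. 0.1% trypan blue was used for quenching.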"}, "[8]": {"conditions": "reaction of 5 with benzyl azide in the same solvent system; cited from earlier work"}, "[9]": {"conditions": "In 50 mM phosphate buffer pH 7.0"}},
  "data": [
    {"compound": "5-(1,2,3-Triazol-1H-yl)uridine-MFCO adduct [Compound 27]", "values": [
      {"measurement": "εmax", "setting": "[1]", "value": 7100, "unit": "M^−1cm^1"},
      {"measurement": "λmax(emi)", "setting": "[1]; [9]", "value": "339/434"},
      {"measurement": "λmax(emi)", "setting": "[1]; In DMSO", "value": "331/419"},
      {"measurement": "Brightness", "setting": "[1]; In MeOH", "value": 0.06, "unit": "M^−1cm^1"},
      {"measurement": "Stokes shift", "setting": "[1]; In MeOH", "value": 58, "unit": "nm"},
      {"measurement": "λmax(abs)", "setting": "[1]; In MeOH", "value": 269, "unit": "nm"},
      {"measurement": "λmax(emi)", "setting": "[1]; In MeOH", "value": "327/412"},
      {"measurement": "ΦF", "setting": "[1]; In MeOH", "value": 0.009}
    ]},
    {"compound": "8-(1,2,3-Triazol-1H-yl)adenosine-MFCO adduct [Compound 17]", "values": [
      {"measurement": "εmax", "setting": "[1]", "value": 16400, "unit": "M^−1cm^1"},
      {"measurement": "λmax(emi)", "setting": "[1]; [9]", "value": 399, "unit": "nm"},
      {"measurement": "λmax(emi)", "setting": "[1]; In DMSO", "value": 397, "unit": "nm"},
      {"measurement": "Brightness", "setting": "[1]; In MeOH", "value": 0.10, "unit": "M^−1cm^1"},
      {"measurement": "Stokes shift", "setting": "[1]; In MeOH", "value": 111, "unit": "nm"},
      {"measurement": "λmax(abs)", "setting": "[1]; In MeOH", "value": 271, "unit": "nm"},
      {"measurement": "λmax(emi)", "setting": "[1]; In MeOH", "value": 399, "unit": "nm"},
      {"measurement": "λmax(exc)", "setting": "[1]; In MeOH", "value": 288, "unit": "nm"},
      {"measurement": "ΦF", "setting": "[1]; In MeOH", "value": 0.006},
      {"measurement": "τ1", "setting": "[2]; In MeOH", "value": 0.10, "unit": "ns"},
      {"measurement": "τ2", "setting": "[2]; In MeOH", "value": 0.90, "unit": "ns"},
      {"measurement": "τ3", "setting": "[2]; In MeOH", "value": 5.30, "unit": "ns"},
      {"measurement": "f1", "setting": "[2]; In MeOH, fractional contribution of τ1", "value": 0.46, "unit": "%"},
      {"measurement": "f2", "setting": "[2]; In MeOH, fractional contribution of τ2", "value": 0.39, "unit": "%"},
      {"measurement": "f3", "setting": "[2]; In MeOH, fractional contribution of τ3", "value": 0.15, "unit": "%"},
      {"measurement": "τaverage", "setting": "[2]; in vitro (methanol solution)", "value": 1.20, "unit": "ns"}
    ]},
    {"compound": "[N-]=[N+]=Nc1nc2c(N)ncnc2n1[C@@H]1O[C@H](CO)[C@@H](O)[C@H]1O", "note": "[Compound 1, 8-azidoadenosine]", "values": [
      {"measurement": "second order rate constant", "setting": "[3]", "value": 0.11, "unit": "M⁻¹ s⁻¹"},
      {"measurement": "water solubility", "setting": "[4]", "value": "easily water soluble"}
    ]},
    {"compound": "[N-]=[N+]=Nc1nc2c(N)ncnc2n1[C@@H]1O[C@H](CO)[C@@H](O)[C@@H]1O", "note": "[Compound 2, 8-azido-9-(β-D-arabinofuranosyl)adenine]", "values": [
      {"measurement": "fluorescence of azide substrate", "setting": "[1]", "value": "no fluorescence"},
      {"measurement": "% Fraction Absorbed", "setting": "[5]", "value": 18, "unit": "%"},
      {"measurement": "Log Pe", "setting": "[5]", "value": "−0.5", "unit": "cm/s"},
      {"measurement": "Permeability (fraction absorbed)", "setting": "[5]; 150 μM concentration", "value": "b Permeability for 2 at a 150 μM concentration was also 18%."},
      {"measurement": "non-cytotoxic dosage", "setting": "MCF-7 cells [6]", "value": 1, "unit": "µM"},
      {"measurement": "fluorescence localization in live cells", "setting": "MCF-7 cells [7]", "value": "strong fluorescent localization to the nucleus"},
      {"measurement": "water solubility", "setting": "[4]", "value": "easily water soluble"}
    ]},
    {"compound": "[N-]=[N+]=Nc1nc2c(N)ncnc2n1[C@H]1C[C@H](O)[C@@H](CO)O1", "note": "[Compound 4, 8-azido-2′-deoxyadenosine]", "values": [
      {"measurement": "% Fraction Absorbed", "setting": "[5]", "value": 20, "unit": "%"},
      {"measurement": "Log Pe", "setting": "[5]", "value": "−0.5", "unit": "cm/s"}
    ]},
    {"compound": "OCC1C2CCC#CCCC12", "note": "(stereo not shown) [Compound 5]", "values": [
      {"measurement": "non-cytotoxic dosage", "setting": "MCF-7 cells [6]", "value": 1, "unit": "µM"},
      {"measurement": "second order rate constant k", "setting": "[8]", "value": 0.14, "unit": "M⁻¹ s⁻¹"}
    ]},
    {"compound": "[N-]=[N+]=Nc1nc(N)c2ncn([C@@H]3O[C@H](CO)[C@@H](O)[C@H]3O)c2n1", "note": "[Compound 19, 2-azidoadenosine]", "values": [
      {"measurement": "% Fraction Absorbed", "setting": "[5]", "value": 22, "unit": "%"},
      {"measurement": "Log Pe", "setting": "[5]", "value": "−0.5", "unit": "cm/s"},
      {"measurement": "fluorescence localization in live cells", "setting": "MCF-7 cells [7]", "value": "fluorescence localized in the nucleus"}
    ]},
    {"compound": "[N-]=[N+]=Nc1cn([C@@H]2O[C@H](CO)[C@@H](O)[C@H]2O)c(=O)[nH]c1=O", "note": "[Compound 21, 5-azidouridine]", "values": [
      {"measurement": "fluorescence of azide substrate", "setting": "[1]", "value": "no noticeable fluorescence"},
      {"measurement": "non-cytotoxic dosage", "setting": "MCF-7 cells [6]", "value": 1, "unit": "µM"},
      {"measurement": "fluorescence localization in live cells", "setting": "MCF-7 cells [7]", "value": "fluorescence localized in the nucleus"}
    ]}
  ]
}
